For 4 compounds, MIC and MCC results are on record in ChEMBL document CHEMBL1123109, “Alkyl esters of 3-adenin-9-yl-2-hydroxypropanoic acid: a new class of broad-spectrum antiviral agents” (1985).

Each structure is given as a SMILES string. Values after ≈ are worked out from the molar mass of the structure shown.

Type in all cases: functional
For one assay, the system named is HK. The experiment in a line: Minimum inhibitory concentration which is required to reduce virus-induced cytopathogenicity by 50% against Vesicular stomatitis virus in human kidney,. An outline of the steps:
(§1)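 Vesicular stomatitis virus was inoculated at 100 CCID50 (100× the dose infecting 50% of cells) in each cell type: human embryonic skin-muscle fibroblasts, LR-strain trisomy-21 fibroblasts, HEp-2, CV-1, BS-C-1, Balb/3T3, RK13, human kidney, HeLa and Vero. CPE was read at 1–2 days in every cell type, once complete in untreated infected controls. The MIC is the concentration giving a 50% reduction in cytopathogenicity.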
For orientation: Damage to the host cells serves as the signal in cytopathic effect assays.

Assay [1] relates to Vesicular stomatitis virus. As to the kind of experiment: Inhibition of Vesicular stomatitis virus induced cytopathicity in PRK cells.
For a further assay, the system named is Coxsackievirus B4. The experiment in a line: Inhibition of Coxsackie B4 virus induced cytopathicity in HeLa cells. The note with it: Enterovirus B.
For a further assay, the system named is HeLa. The experiment in a line: Cytotoxic concentration against HeLa cells. The note with it: Homo sapiens. Put shortly:
(§2)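 Uninfected cells were incubated with compound for the same duration as the matching antiviral assay. The minimum cytotoxic concentration is the lowest one causing a microscopically detectable change in normal cell morphology.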

Assay [2] relates to Vesicular stomatitis virus. As to the kind of experiment: Inhibition of Vesicular stomatitis virus induced cytopathicity in CV-1 cells. An outline of the steps: as §1
Assay [3] deals with Vesicular stomatitis virus. As to the kind of experiment: Inhibition of Vesicular stomatitis virus induced cytopathicity in HEp-2 cells. Put shortly: as §1
The test system of assay [4] is Vesicular stomatitis virus. As to the kind of experiment: Inhibition of Vesicular stomatitis virus induced cytopathicity in T-21 cells. Put shortly:
as §1

Assay [5] deals with Vesicular stomatitis virus. As to the kind of experiment: Inhibition of Vesicular stomatitis virus induced cytopathicity in BALB/3T3 cells. The note with it: in Mus musculus. An outline of the steps: as §1
Assay [6] deals with Vesicular stomatitis virus. As to the kind of experiment: Inhibition of Vesicular stomatitis virus induced cytopathicity in Vero cells. Put shortly:
as §1

In assay [7] the test system is Vesicular stomatitis virus. The experiment in a line: Inhibition of Vesicular stomatitis virus induced cytopathicity in BS-C-1 cells. Put shortly: as §1
The next assay deals with Poliovirus 1. The experiment in a line: Inhibition of polio virus 1 induced cytopathicity in HeLa cells. The note with it: Enterovirus C.
A further assay relates to Vaccinia virus. The experiment in a line: Inhibition of Vaccinia virus induced cytopathicity in PRK cells. The note with it: Orthopoxvirus vaccinia.
In another assay the test system is PRK. The experiment in a line: Cytotoxic concentration against PRK cells. The note with it: Oryctolagus cuniculus. Put shortly:
as §2

The next assay concerns Vero. As to the kind of experiment: Cytotoxic concentration against Vero cells. The note with it: Chlorocebus sabaeus. Put shortly:
as §2

The test system of assay [8] is Mammalian orthoreovirus 1. As to the kind of experiment: Inhibition of Reo virus-1 induced cytopathicity in vero cells.
In assay [9] the test system is Vesicular stomatitis virus. As to the kind of experiment: Inhibition of Vesicular stomatitis virus induced cytopathicity in RK13 cells. Put shortly: as §1
The subject of another assay is Sindbis virus. The experiment in a line: Inhibition of Sindbis virus induced cytopathicity in vero cells.
Assay [10] has as its system Vesicular stomatitis virus. As to the kind of experiment: Inhibition of Vesicular stomatitis virus induced cytopathicity in HeLa cells. Put shortly:
as §1

For another assay, the system named is Human respirovirus 3. The experiment in a line: Inhibition of parainfluenza virus-3 induced cytopathicity in vero cells.
For another assay, the system named is Measles morbillivirus. As to the kind of experiment: Inhibition of Measles virus induced cytopathicity in vero cells.
In assay [11] the test system is Vesicular stomatitis virus. The experiment in a line: Inhibition of Vesicular stomatitis virus induced cytopathicity in E6SM cells. Put shortly: as §1
For a further assay, the system named is Human alphaherpesvirus 1. The experiment in a line: Inhibition of HSV-1 induced cytopathicity in PRK cells.

For `Nc1ncnc2c1ncn2CC(O)C(=O)OCc1ccco1` (stereo not drawn), the MIC with HK was above 40 µg/mL; in assay [1], 15 µg/mL (≈ 49.5 µM); in the assay on Coxsackievirus B4, above 40 µg/mL; in [2], above 40 µg/mL; in assay [3], 4 µg/mL (≈ 13.2 µM); in [4], 7 µg/mL (≈ 23.1 µM). Also, the MIC in assay [5] was above 40 µg/mL; in assay [6], above 40 µg/mL; in assay [7] it was above 40 µg/mL; against Poliovirus 1, above 40 µg/mL; in the assay with Vaccinia virus it was 10 µg/mL (≈ 33 µM); in [8], 30 µg/mL (≈ 98.9 µM). The MIC in assay [9] is above 40 µg/mL; with Sindbis virus, above 40 µg/mL; in assay [10], 7 µg/mL (≈ 23.1 µM); against Human respirovirus 3, 15 µg/mL (≈ 49.5 µM); against Measles morbillivirus, above 40 µg/mL; in assay [11], 40 µg/mL (≈ 132 µM). This compound also came in with an MIC in the assay on Human alphaherpesvirus 1 above 40 µg/mL. Also, the MCC in the assay with HeLa, in the assay on PRK and in the assay with Vero was 40 µg/mL each time.

Turning to `CC(C)(C)OC(=O)C(O)Cn1cnc2c(N)ncnc21` (stereo not drawn), the MIC in the assay on HK is above 400 µg/mL; in [1], 150 µg/mL (≈ 537 µM); against Coxsackievirus B4 it was above 400 µg/mL; in assay [2] it was above 400 µg/mL; in [3], 40 µg/mL (≈ 143 µM); in assay [4] it was 15 µg/mL (≈ 53.7 µM). In addition, the MIC is above 400 µg/mL in [5]; above 400 µg/mL in [6]; above 400 µg/mL in assay [7]; above 400 µg/mL in the assay with Poliovirus 1; 150 µg/mL (≈ 537 µM) against Vaccinia virus; 150 µg/mL (≈ 537 µM) in assay [8]. Also, the MIC is 30 µg/mL (≈ 107 µM) in assay [9]; above 400 µg/mL against Sindbis virus; 150 µg/mL (≈ 537 µM) in [10]; 150 µg/mL (≈ 537 µM) with Human respirovirus 3; 150 µg/mL (≈ 537 µM) in the assay on Measles morbillivirus; 150 µg/mL (≈ 537 µM) in assay [11]. Besides, the MIC in the assay with Human alphaherpesvirus 1 was above 400 µg/mL. In addition, the MCC in the assay on HeLa, with PRK and in the assay with Vero was above 400 µg/mL in each case.

With `CCOC(=O)C(O)Cn1cnc2c(N)ncnc21` (stereo not drawn), the MIC was 200 µg/mL (≈ 796 µM) against HK; 1 µg/mL (≈ 3.98 µM) in [1]; above 400 µg/mL in the assay with Coxsackievirus B4; above 400 µg/mL in assay [2]; 7 µg/mL (≈ 27.9 µM) in assay [3]; 1 µg/mL (≈ 3.98 µM) in assay [4]. The MIC in assay [5] is above 400 µg/mL; in assay [6], 400 µg/mL (≈ 1590 µM); in [7], above 400 µg/mL; in the assay with Poliovirus 1, above 400 µg/mL; against Vaccinia virus, 3 µg/mL (≈ 11.9 µM); in assay [8], 40 µg/mL (≈ 159 µM). For the same compound, the MIC in assay [9] is 2 µg/mL (≈ 7.96 µM); against Sindbis virus, above 400 µg/mL; in [10], 4 µg/mL (≈ 15.9 µM); against Human respirovirus 3 it was 20 µg/mL (≈ 79.6 µM); in the assay with Measles morbillivirus it was 20 µg/mL (≈ 79.6 µM); in assay [11], 7 µg/mL (≈ 27.9 µM). In the assay with Human alphaherpesvirus 1, this compound registered an MIC above 400 µg/mL. Besides, the MCC in the assay with HeLa, in the assay on PRK and with Vero was above 400 µg/mL in each case.

In the case of `CC(C)OC(=O)C(O)Cn1cnc2c(N)ncnc21` (stereo not drawn), the MIC in the assay with HK is 300 µg/mL (≈ 1130 µM); in assay [1], 3 µg/mL (≈ 11.3 µM); with Coxsackievirus B4, above 400 µg/mL; in [2] it was above 400 µg/mL; in [3], 7 µg/mL (≈ 26.4 µM); in assay [4], 1 µg/mL (≈ 3.77 µM). For the same compound, the MIC was above 400 µg/mL in assay [5]; 200 µg/mL (≈ 754 µM) in [6]; above 400 µg/mL in assay [7]; above 400 µg/mL with Poliovirus 1; 3 µg/mL (≈ 11.3 µM) against Vaccinia virus; 40 µg/mL (≈ 151 µM) in assay [8]. In addition, the MIC in assay [9] was 1 µg/mL (≈ 3.77 µM); in the assay with Sindbis virus, above 400 µg/mL; in assay [10] it was 30 µg/mL (≈ 113 µM); in the assay on Human respirovirus 3 it was 70 µg/mL (≈ 264 µM); against Measles morbillivirus, 150 µg/mL (≈ 565 µM); in [11] it was 3 µg/mL (≈ 11.3 µM). Besides, in the assay with Human alphaherpesvirus 1, the MIC was above 400 µg/mL. For the same compound, the MCC with HeLa, with PRK and with Vero was above 400 µg/mL throughout.
